Measurements from ChEMBL document CHEMBL1128436, “Synthesis and biological evaluation of a new series of sterols as potential hypocholesterolemic agents” (1995).
Active and inactive are the calls of the source. The rule behind the calls is not given here.

Key:
[1] = tested on: CHO; experiment: Capability of derepressing the transcription of SV40 promoter in CHO cells by luciferase assay; NA= Not active within the test range 0-20 ug/mL; type: functional, cell-based; settings: Cricetulus griseus
In short: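 Counter-screen in CHO clone SV40/LN9, with luciferase driven by the SV40 promoter. Confluent monolayers were given compound at 0.30-20 μg/mL for 24 h in serum-free albumin assay medium, triplicate wells. Lysates were read for luciferase peak luminescence, normalized to lysate protein.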

[2] = tested on: CHO; experiment: In vitro [1-14C]-acetate]-cholesterol biosynthesis inhibition assay (14CACBI) in CHO cells; neg = Negative :no effect on biosynthesis of cholesterol; type: functional, cell-based; settings: Cricetulus griseus
In short: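 Confluent CHO cells in replicate 100 mm dishes were held 20 h in assay medium without 25-hydroxycholesterol, with ethanol vehicle (0.5% v/v) or compound at 20 μg/mL. [1-14C]acetate was then added (final 1 μCi/mL) for 4 h more. Cells were scraped and sonicated, lipids separated, and the cholesterol band scraped and counted by scintillation.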

[3] = tested on: Cricetinae gen. sp.; experiment: Total serum cholesterol level with relative to the control value [383(13)] in hamsters at a dose of 0.2% of diet for 1 week; type: functional, Cricetulus griseus
[4] = molecular target: Low-density lipoprotein receptor (Homo sapiens) (UniProt P01130); experiment: (§1) Capability of derepressing the transcription of Low density lipoprotein receptor promoter in the presence of 25-hydroxycholesterol in CHO cells measured as maximum activity at 20 ug/mL; type: cell-based
Sequence of Low-density lipoprotein receptor (Homo sapiens) (P01130 whole entry, the tested form may be a part): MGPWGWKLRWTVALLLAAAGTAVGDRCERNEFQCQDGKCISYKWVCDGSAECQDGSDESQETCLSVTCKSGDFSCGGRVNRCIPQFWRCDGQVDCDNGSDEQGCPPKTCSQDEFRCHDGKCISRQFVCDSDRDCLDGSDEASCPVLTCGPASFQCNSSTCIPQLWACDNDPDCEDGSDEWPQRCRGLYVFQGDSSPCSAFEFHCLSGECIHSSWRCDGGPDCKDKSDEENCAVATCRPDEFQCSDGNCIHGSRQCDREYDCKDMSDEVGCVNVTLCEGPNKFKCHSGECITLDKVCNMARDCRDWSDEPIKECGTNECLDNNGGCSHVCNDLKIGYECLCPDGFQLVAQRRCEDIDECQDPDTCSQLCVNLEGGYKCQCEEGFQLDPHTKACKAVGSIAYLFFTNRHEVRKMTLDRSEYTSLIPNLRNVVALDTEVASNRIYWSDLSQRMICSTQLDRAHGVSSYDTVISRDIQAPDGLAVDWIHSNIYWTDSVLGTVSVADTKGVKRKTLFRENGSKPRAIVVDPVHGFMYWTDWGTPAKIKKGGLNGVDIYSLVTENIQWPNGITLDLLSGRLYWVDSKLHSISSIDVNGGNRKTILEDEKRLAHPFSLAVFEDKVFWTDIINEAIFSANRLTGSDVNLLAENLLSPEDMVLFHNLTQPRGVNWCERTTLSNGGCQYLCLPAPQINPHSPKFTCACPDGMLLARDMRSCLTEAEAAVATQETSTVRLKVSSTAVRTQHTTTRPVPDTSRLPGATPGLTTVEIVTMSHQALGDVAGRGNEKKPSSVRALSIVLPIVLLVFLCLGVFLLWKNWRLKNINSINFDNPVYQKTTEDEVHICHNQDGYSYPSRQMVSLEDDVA
In short: (§2)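 Stably transfected CHO clone S27/B30 (LDL receptor promoter fused to firefly luciferase), grown to confluence (2-3 days, 37 °C, 5% CO2). Then 24 h in serum-free assay medium (DMEM/Ham's F-12 3:1, 0.5% bovine albumin) with 25-hydroxycholesterol 0.5 μg/mL plus compound at 0.30-20 μg/mL from ethanol stock, triplicate wells. Lysate luciferase peak light per μg protein (Coomassie). EC30 = concentration giving 30% rise over control. MA = % specific induction at 20 μg/mL.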

[5] = molecular target: Low-density lipoprotein receptor (Homo sapiens) (UniProt P01130); experiment: Capability of derepressing the transcription of human Low density lipoprotein receptor promoter in the presence of 25-hydroxycholesterol in CHO cells by luciferase assay; type: cell-based; in short: as §2
[6] = organism: Mesocricetus auratus; experiment: Serum cholesterol level change relative to the control value [383(13)] in hamsters at a dose of 0.2% of diet for 1 week
[7] = tested on: Cricetinae gen. sp.; experiment: Total serum cholesterol level with relative to the control value (313(24)) in hamsters at a dose of 0.2% of diet for 1 week; type: functional, Cricetulus griseus
[8] = molecular target: Low-density lipoprotein receptor (Homo sapiens) (UniProt P01130); experiment: Capability of derepressing the transcription of human Low density lipoprotein receptor promoter in the presence of 25-hydroxycholesterol in CHO cells by luciferase assay; NA= Not active within the test range 0-20 ug/mL; type: cell-based; in short: as §2
[9] = organism: Mesocricetus auratus; experiment: Serum cholesterol level changes with relative to the control value (313(24)) in hamsters at a dose of 0.2% of diet for 1 week
[10] = molecular target: Low-density lipoprotein receptor (Homo sapiens) (UniProt P01130); experiment: Luciferase activity (LDLR/Luc) expressed as light units/microg assayed in LMB the percentage specific light induction of agent over the control at concentration of 20 ug/mL was determined in vitro.; in short: as §2
[11] = tested on: Cricetinae gen. sp.; experiment: Total serum cholesterol level with relative to the control value (274(23)) in hamsters at a dose of 0.2% of diet for 1 week; type: functional, Cricetulus griseus
[12] = tested on: Cricetinae gen. sp.; experiment: Serum cholesterol level change relative to the control value (274(23)) in hamsters at a dose of 0.2% of diet for 1 week; type: functional, Cricetulus griseus
[13] = tested on: Cricetinae gen. sp.; experiment: Serum cholesterol level change relative to the control value [320(14)] in hamsters at a dose of 0.2% of diet for 1 week; type: functional, Cricetulus griseus
[14] = tested on: Cricetinae gen. sp.; experiment: Total serum cholesterol level with relative to the control value [320(14)] in hamsters at a dose of 0.2% of diet for 1 week; type: functional, Cricetulus griseus
[15] = tested on: Cricetinae gen. sp.; experiment: Total serum cholesterol level with relative to the control value (306(27) in hamsters at a dose of 0.2% of diet for 1 week; type: functional, Cricetulus griseus
[16] = tested on: Cricetinae gen. sp.; experiment: Total serum cholesterol level with relative to the control value (320(14)) in hamsters at a dose of 0.2% of diet for 1 week; type: functional, Cricetulus griseus
[17] = tested on: Cricetinae gen. sp.; experiment: Total serum cholesterol level with relative to the control value (333(23)) in hamsters at a dose of 0.2% of diet for 1 week; type: functional, Cricetulus griseus
[18] = tested on: Cricetinae gen. sp.; experiment: Total serum cholesterol level with relative to the control value (366(24)) in hamsters at a dose of 0.2% of diet for 1 week; type: functional, Cricetulus griseus
[19] = tested on: Cricetinae gen. sp.; experiment: Total serum cholesterol level with relative to the control value (383(13)) in hamsters at a dose of 0.2% of diet for 1 week; type: functional, Cricetulus griseus
[20] = tested on: Cricetinae gen. sp.; experiment: Total serum cholesterol level with relative to the control value (425(58)) in hamsters at a dose of 0.2% of diet for 1 week; type: functional, Cricetulus griseus
[21] = tested on: Cricetinae gen. sp.; experiment: Serum cholesterol level changes with relative to the control value (425(58)) in hamsters at a dose of 0.2% of diet for 1 week; type: functional, Cricetulus griseus
[22] = organism: Mesocricetus auratus; experiment: Serum cholesterol level change relative to the control value (313(24)) in hamsters at a dose of 0.2% of diet for 1 week
[23] = organism: Mesocricetus auratus; experiment: Serum cholesterol level change relative to the control value (320(14)) in hamsters at a dose of 0.2% of diet for 1 week
[24] = organism: Mesocricetus auratus; experiment: Serum cholesterol level change relative to the control value (333(23)) in hamsters at a dose of 0.2% of diet for 1 week
[25] = organism: Mesocricetus auratus; experiment: Serum cholesterol level change relative to the control value (366(24)) in hamsters at a dose of 0.2% of diet for 1 week
[26] = organism: Mesocricetus auratus; experiment: Serum cholesterol level change relative to the control value (383(13)) in hamsters at a dose of 0.2% of diet for 1 week
[27] = organism: Mesocricetus auratus; experiment: Serum cholesterol level change relative to the control value (306(27)) was calculated.i n hamsters at a dose of 0.2% of diet for 1 week
[28] = organism: Mesocricetus auratus; experiment: Serum cholesterol level change relative to the control value (306(27)) in hamsters at a dose of 0.2% of diet for 1 week
[29] = organism: Mesocricetus auratus; experiment: Serum cholesterol level change relative to the control value (425(58)) in hamsters at a dose of 0.2% of diet for 1 week
[30] = molecular target: Low-density lipoprotein receptor (Homo sapiens) (UniProt P01130); experiment: as §1; type: functional, cell-based; in short: as §2
[31] = tested on: Cricetinae gen. sp.; experiment: Total serum cholesterol level relative to the control value (274(23)) in hamsters at a dose of 0.2% of diet for 1 week; type: functional, Cricetulus griseus
[32] = tested on: Cricetinae gen. sp.; experiment: Total serum cholesterol level with relative to the control value [306(27)] in hamsters at a dose of 0.2% of diet for 1 week; type: functional, Cricetulus griseus
[33] = organism: Mesocricetus auratus; experiment: Serum cholesterol level change relative to the control value [306(27)] in hamsters at a dose of 0.2% of diet for 1 week
[34] = organism: Mesocricetus auratus; experiment: Serum cholesterol level changes with relative to the control value (333(23)) in hamsters at a dose of 0.2% of diet for 1 week

CC(C)CCC[C@@H](C)[C@H]1CC[C@H]2[C@@H]3CCC4[C@H](Cc5ccc(I)cc5)[C@H](O)CC[C@]4(C)[C@H]3CC[C@]12C (stereo not given in full)
Activity [1]: inactive
Activity [2]: Negative
Total cholesterol [3]: 240 mg/dL
MA [4]: 80%
EC30 [5]: 2.8 µM
Relative change [6]: -37%

C/C=C/C[C@H]1C2CC[C@H]3[C@@H]4CC[C@H]([C@H](C)CCCC(C)C)[C@@]4(C)CC[C@@H]3[C@@]2(C)CC[C@@H]1O (stereo not given in full)
Total cholesterol [7]: 245 mg/dL
EC30 [8]: inactive
Relative change [9]: -22%

C/C=C/C[C@H]1C2CC[C@H]3[C@@H]4CC[C@H]([C@H](C)CCCC(C)C)[C@@]4(C)CC[C@@H]3[C@@]2(C)CC[C@H]1O (stereo not given in full)
Activity [1]: inactive
Activity [2]: Negative
Total cholesterol [7]: 210 mg/dL
MA [10]: 86%
EC30 [5]: 11 µM
Relative change [9]: -33%

CC(C)CCC[C@@H](C)[C@H]1CC[C@H]2[C@@H]3CCC4[C@H](Cc5ccc(Br)cc5)[C@H](O)CC[C@]4(C)[C@H]3CC[C@]12C (stereo not given in full)
Activity [1]: inactive
Total cholesterol [11]: 160 mg/dL
Relative change [12]: -42%
MA [4]: 57%
EC30 [5]: 6 µM

CC(C)CCC[C@@H](C)[C@H]1CC[C@H]2[C@@H]3CCC4[C@H](Cc5ccc(OC(F)(F)F)cc5)[C@H](O)CC[C@]4(C)[C@H]3CC[C@]12C (stereo not given in full)
Activity [1]: inactive
Control [13]: -34%
Total cholesterol [14]: 209 mg/dL
MA [4]: 71%
EC30 [5]: 15 µM

C=CC[C@H]1C2CC[C@H]3[C@@H]4CC[C@H]([C@H](C)CCCC(C)C)[C@@]4(C)CC[C@@H]3[C@@]2(C)CC[C@H]1O (stereo not given in full)
Activity [1]: inactive
Activity [2]: Negative
Total cholesterol [11]: 188 mg/dL
Total cholesterol [15]: 151 mg/dL
Total cholesterol [7]: 167 mg/dL
Total cholesterol [16]: 168 mg/dL
Total cholesterol [17]: 199 mg/dL
Total cholesterol [18]: 174 mg/dL
Total cholesterol [19]: 197 mg/dL
Total cholesterol [20]: 213 mg/dL
Relative change [21]: -50%
Relative change [12]: -31%
MA [4]: 127%
EC30 [5]: 2.9 µM
Relative change [22]: -47%
Relative change [23]: -47%
Relative change [24]: -40%
Relative change [25]: -53%
Relative change [26]: -49%
Relative change [27]: -51%

C=CC[C@H]1C2=CCC3C(CC[C@@]4(C)C3CC[C@@H]4[C@H](C)CCCC(C)C)[C@@]2(C)CC[C@H]1O (stereo not given in full)
Activity [1]: inactive
Activity [2]: Negative
Total cholesterol [15]: 163 mg/dL
MA [4]: 96%
EC30 [5]: 3.5 µM
Relative change [28]: -47%

CC(C)CCC[C@@H](C)[C@H]1CC[C@H]2[C@@H]3CCC4[C@H](Cc5ccccc5)[C@H](O)CC[C@]4(C)[C@H]3CC[C@]12C (stereo not given in full)
Activity [1]: inactive
Activity [2]: Negative
Total cholesterol [7]: 202 mg/dL
MA [4]: 44%
EC30 [5]: 32 µM
Relative change [22]: -35%

C=C(Cl)C[C@H]1C2CC[C@H]3[C@@H]4CC[C@H]([C@H](C)CC[C@@H](CC)C(C)C)[C@@]4(C)CC[C@@H]3[C@@]2(C)CC[C@H]1O (stereo not given in full)
Activity [1]: inactive
Total cholesterol [20]: 241 mg/dL
MA [4]: 120%
EC30 [5]: 4.2 µM
Relative change [29]: -43%

C=CC[C@H]1C2CC[C@H]3[C@@H]4CC[C@H]([C@H](C)CCCC(C)C)[C@@]4(C)CC[C@@H]3[C@@]2(C)CC[C@@H]1O (stereo not given in full)
Total cholesterol [7]: 198 mg/dL
EC30 [8]: inactive
Relative change [9]: -37%

C=CC[C@@H]1C[C@@]2(C)C(CC[C@H]3[C@@H]4CC[C@H]([C@H](C)CCCC(C)C)[C@@]4(C)CC[C@@H]32)C[C@@H]1O (stereo not given in full)
Activity [1]: inactive
Activity [2]: Negative
Total cholesterol [7]: 209 mg/dL
MA [4]: 60%
EC30 [5]: 41 µM
Relative change [22]: -33%

Cc1ccc(C[C@H]2C3CC[C@H]4[C@@H]5CC[C@H]([C@H](C)CCCC(C)C)[C@@]5(C)CC[C@@H]4[C@@]3(C)CC[C@H]2O)cc1 (stereo not given in full)
Activity [1]: inactive
Total cholesterol [20]: 283 mg/dL
MA [30]: 45%
EC30 [5]: 35 µM
Relative change [29]: -33%

CC(C)CCC[C@@H](C)[C@H]1CC[C@H]2[C@@H]3CCC4[C@H](C/C=C\Cl)[C@H](O)CC[C@]4(C)[C@H]3CC[C@]12C (stereo not given in full)
Total cholesterol [20]: 316 mg/dL
EC30 [8]: inactive
Relative change [29]: -26%

CC(C)CCC[C@@H](C)[C@H]1CC[C@H]2[C@@H]3CC[C@H]4[C@H](Cc5ccc(F)cc5)[C@@H](O)CC[C@]4(C)[C@H]3CC[C@]12C
Total cholesterol [31]: 287 mg/dL
Relative change [12]: 5%

CC(C)CCC[C@@H](C)[C@H]1CC[C@H]2[C@@H]3CCC4[C@H](Cc5ccc(O)cc5)[C@H](O)CC[C@]4(C)[C@H]3CC[C@]12C (stereo not given in full)
Total cholesterol [32]: 261 mg/dL
EC30 [8]: inactive
Relative change [33]: -15%

CCC[C@H]1C2CC[C@H]3[C@@H]4CC[C@H]([C@H](C)CCCC(C)C)[C@@]4(C)CC[C@@H]3[C@@]2(C)CC[C@H]1O (stereo not given in full)
Activity [1]: inactive
Activity [2]: Negative
Total cholesterol [15]: 222 mg/dL
MA [4]: 48%
EC30 [5]: 38 µM
Relative change [28]: -27%

C=C(Cl)C[C@H]1C2CC[C@H]3[C@@H]4CC[C@H]([C@H](C)CCCC(C)C)[C@@]4(C)CC[C@@H]3[C@@]2(C)CC[C@H]1O (stereo not given in full)
Activity [1]: inactive
Total cholesterol [17]: 200 mg/dL
MA [4]: 141%
EC30 [5]: 1.8 µM
Relative change [34]: -40%
